Each block holds one molecule with its values, some of them ahead of it. Active and inactive are the calls of the source. No cut-off for these calls is given here.
Legend:
[1] = biological target: Mitogen-activated protein kinase kinase kinase 20 (Homo sapiens) (UniProt Q9NYL2); assay: Inhibition of human ZAK (1 to 331 residues) expressed in bacterial expression system assessed as enzyme activity at 10 uM by KINOMEScan assay relative to control; set-up: scale not given: the % may be the effect or the level left
How it was run: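 In vitro ATP-site competition binding assay across a panel of 456 kinases, with compound tested at 1 and 10 μM.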

[2] = biological target: Alpha-2-HS-glycoprotein (Homo sapiens) (UniProt P02765); assay: Binding affinity to AHSG in human NCI-H23 cells at 1 uM by mass spectrometry based pull down assay; type: cell-based
How it was run: (§1)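 NCI-H23 or NCI-H358 cells were grown and lysed. Lysates were incubated overnight at 4 °C with 1 μM biotinylated covalent probe or DMSO, then pulled down on streptavidin beads. Proteins were run on polyacrylamide gels and stained with Coomassie. Bands were excised, digested and identified by mass spectrometry.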

[3] = biological target: A-kinase anchor protein 12 (Homo sapiens) (UniProt Q02952); assay: Binding affinity to AKAP12 in human NCI-H23 cells at 1 uM by mass spectrometry based pull down assay; type: cell-based; how it was run: as §1
[4] = biological target: Phosphoribosylformylglycinamidine synthase (Homo sapiens) (UniProt O15067); assay: Binding affinity to PFAS in human NCI-H23 cells at 1 uM by mass spectrometry based pull down assay; type: cell-based
[5] = biological target: X antigen family member 1 (Homo sapiens) (UniProt Q9HD64); assay: Binding affinity to XAGE1B in human NCI-H23 cells at 1 uM by mass spectrometry based pull down assay; type: cell-based
[6] = biological target: COP9 signalosome complex subunit 8 (Homo sapiens) (UniProt Q99627); assay: Binding affinity to COPS8 in human NCI-H23 cells at 1 uM by mass spectrometry based pull down assay; type: cell-based
[7] = biological target: U5 small nuclear ribonucleoprotein 200 kDa helicase (Homo sapiens) (UniProt O75643); assay: Binding affinity to SNRNP200 in human NCI-H23 cells at 1 uM by mass spectrometry based pull down assay; type: cell-based
[8] = biological target: Eukaryotic translation initiation factor 5B (Homo sapiens) (UniProt O60841); assay: Binding affinity to EIF5B in human NCI-H23 cells at 1 uM by mass spectrometry based pull down assay; type: cell-based
[9] = biological target: N-acetyl-D-glucosamine kinase (Homo sapiens) (UniProt Q9UJ70); assay: Binding affinity to NAGK in human NCI-H23 cells at 1 uM by mass spectrometry based pull down assay; type: cell-based
[10] = biological target: T1, 80S Ribosome (Homo sapiens) (UniProt P08865+P42677+P62753+P15880+P23396+P61247+P62701+P22090+P46782+P62081+P62241+P46781+P46783+P62280+P25398+P62277+P62263+P62841+P62244+P62249+P08708+P62269+P39019+P60866+P63220+P62266+P62847+P62851+P62854+P62979+P62857+P62273+P62861+P39023+P36578+P46777+Q02878+P18124+P62424+P62917+P32969+P27635+P62906+P62913+P30050+P26373+P40429+P50914+P61313+P18621+Q07020+Q02543+P84098+P46778+P35268+P62829+P62750+P83731+P61254+P61353+P46776+P46779+P47914+P62888+P62899+P62910+P49207+P42766+P18077+Q9Y3U8+P83881+P61927+P61513+P63173+P62891+P62945+P05388+P05386); assay: Binding affinity to RPS24 in human NCI-H23 cells at 1 uM by mass spectrometry based pull down assay; type: cell-based
[11] = biological target: Protein transport protein Sec16A (Homo sapiens) (UniProt O15027); assay: Binding affinity to SEC16A in human NCI-H23 cells at 1 uM by mass spectrometry based pull down assay; type: cell-based
[12] = biological target: Acylamino-acid-releasing enzyme (Homo sapiens) (UniProt P13798); assay: Binding affinity to APEH in human NCI-H23 cells at 1 uM by mass spectrometry based pull down assay; type: cell-based
[13] = biological target: T1, 80S Ribosome (Homo sapiens); assay: Binding affinity to RPS23 in human NCI-H23 cells at 1 uM by mass spectrometry based pull down assay; type: cell-based
[14] = biological target: Cancer-related nucleoside-triphosphatase (Homo sapiens) (UniProt Q9BSD7); assay: Binding affinity to NTPCR in human NCI-H23 cells at 1 uM by mass spectrometry based pull down assay; type: cell-based
[15] = biological target: Signal transducer and activator of transcription 1-alpha/beta (Homo sapiens) (UniProt P42224); assay: Binding affinity to STAT1 in human NCI-H23 cells at 1 uM by mass spectrometry based pull down assay; type: cell-based
[16] = biological target: Adenylyltransferase and sulfurtransferase MOCS3 (Homo sapiens) (UniProt O95396); assay: Binding affinity to MOCS3 in human NCI-H23 cells at 1 uM by mass spectrometry based pull down assay; type: cell-based
[17] = biological target: T2, Dual specificity mitogen-activated protein kinase kinase 7 (Homo sapiens) (UniProt O14733); assay: Binding affinity to MAP2K7 in human NCI-H23 cells at 1 uM by mass spectrometry based pull down assay; type: cell-based
T2 sequence (whole entry): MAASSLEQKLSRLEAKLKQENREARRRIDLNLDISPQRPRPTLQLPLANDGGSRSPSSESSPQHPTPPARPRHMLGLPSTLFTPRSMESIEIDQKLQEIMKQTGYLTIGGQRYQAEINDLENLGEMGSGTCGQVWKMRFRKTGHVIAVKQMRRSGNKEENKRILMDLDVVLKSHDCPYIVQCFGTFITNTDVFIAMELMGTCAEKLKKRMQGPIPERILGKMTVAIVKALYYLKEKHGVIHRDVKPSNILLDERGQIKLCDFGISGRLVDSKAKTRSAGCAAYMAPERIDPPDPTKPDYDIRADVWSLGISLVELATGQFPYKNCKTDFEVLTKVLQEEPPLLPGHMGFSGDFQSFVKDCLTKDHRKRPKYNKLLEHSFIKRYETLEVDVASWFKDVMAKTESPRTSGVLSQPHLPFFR

[18] = biological target: Calponin-2 (Homo sapiens) (UniProt Q99439); assay: Binding affinity to CNN2 in human NCI-H23 cells at 1 uM by mass spectrometry based pull down assay; type: cell-based
[19] = biological target: Proteasome activator complex subunit 1 (Homo sapiens) (UniProt Q06323); assay: Binding affinity to PSME1 in human NCI-H358 cells at 1 uM by mass spectrometry based pull down assay; type: cell-based
[20] = biological target: T1, 80S Ribosome (Homo sapiens); assay: Binding affinity to RPS17 in human NCI-H358 cells at 1 uM by mass spectrometry based pull down assay; type: cell-based
[21] = biological target: Hippocalcin-like protein 1 (Homo sapiens) (UniProt P37235); assay: Binding affinity to HPCAL1 in human NCI-H358 cells at 1 uM by mass spectrometry based pull down assay; type: cell-based
[22] = biological target: Poly(rC)-binding protein 2 (Homo sapiens) (UniProt Q15366); assay: Binding affinity to PCBP2 in human NCI-H358 cells at 1 uM by mass spectrometry based pull down assay; type: cell-based
[23] = biological target: Mitogen-activated protein kinase 13 (Homo sapiens) (UniProt O15264); assay: Inhibition of p38d in human SKCO1 cells at 1 uM after 4 hrs using biotin labeled DLKPGNLAVNEDCELK probe by mass-spectrometric analysis relative to control; type: cell-based

Cancer-related nucleoside-triphosphatase (Homo sapiens), sequence (Q9BSD7 whole entry): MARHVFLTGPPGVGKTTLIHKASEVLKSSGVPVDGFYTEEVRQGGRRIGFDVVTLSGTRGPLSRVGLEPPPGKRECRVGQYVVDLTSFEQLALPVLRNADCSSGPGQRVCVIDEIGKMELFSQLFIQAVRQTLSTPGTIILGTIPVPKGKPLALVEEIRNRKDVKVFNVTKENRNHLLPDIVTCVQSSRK
Proteasome activator complex subunit 1 (Homo sapiens), sequence (Q06323 whole entry, one chain of several): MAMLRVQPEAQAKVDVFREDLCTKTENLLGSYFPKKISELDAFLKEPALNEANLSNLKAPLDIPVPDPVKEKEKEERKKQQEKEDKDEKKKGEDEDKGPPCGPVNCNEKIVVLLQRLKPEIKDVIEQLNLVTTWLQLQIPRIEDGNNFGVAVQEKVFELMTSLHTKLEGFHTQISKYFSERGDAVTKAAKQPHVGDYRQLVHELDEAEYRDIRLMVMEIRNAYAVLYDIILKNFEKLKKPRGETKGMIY
X antigen family member 1 (Homo sapiens), sequence (Q9HD64 whole entry): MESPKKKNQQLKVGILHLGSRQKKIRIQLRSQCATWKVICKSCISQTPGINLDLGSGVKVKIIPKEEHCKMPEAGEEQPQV
Acylamino-acid-releasing enzyme (Homo sapiens), sequence (P13798 whole entry): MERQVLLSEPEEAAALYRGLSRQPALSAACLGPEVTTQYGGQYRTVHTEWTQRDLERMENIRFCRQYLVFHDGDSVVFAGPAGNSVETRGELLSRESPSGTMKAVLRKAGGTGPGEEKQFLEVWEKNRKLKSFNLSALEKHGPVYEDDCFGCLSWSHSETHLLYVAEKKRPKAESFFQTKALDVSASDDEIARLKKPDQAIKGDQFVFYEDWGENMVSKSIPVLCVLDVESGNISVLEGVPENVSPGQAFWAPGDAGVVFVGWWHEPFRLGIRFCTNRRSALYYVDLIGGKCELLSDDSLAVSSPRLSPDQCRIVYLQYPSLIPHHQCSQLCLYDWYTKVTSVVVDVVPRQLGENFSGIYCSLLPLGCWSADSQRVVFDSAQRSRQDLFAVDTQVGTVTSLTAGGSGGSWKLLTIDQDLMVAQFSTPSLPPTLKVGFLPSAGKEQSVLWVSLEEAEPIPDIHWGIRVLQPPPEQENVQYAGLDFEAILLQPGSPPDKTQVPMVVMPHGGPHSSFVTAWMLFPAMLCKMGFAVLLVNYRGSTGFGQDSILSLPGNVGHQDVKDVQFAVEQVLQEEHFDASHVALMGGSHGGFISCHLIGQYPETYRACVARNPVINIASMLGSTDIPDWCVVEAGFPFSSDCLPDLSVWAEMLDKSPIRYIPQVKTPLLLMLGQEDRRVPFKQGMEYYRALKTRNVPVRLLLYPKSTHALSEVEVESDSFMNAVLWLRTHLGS
N-acetyl-D-glucosamine kinase (Homo sapiens), sequence (Q9UJ70 whole entry): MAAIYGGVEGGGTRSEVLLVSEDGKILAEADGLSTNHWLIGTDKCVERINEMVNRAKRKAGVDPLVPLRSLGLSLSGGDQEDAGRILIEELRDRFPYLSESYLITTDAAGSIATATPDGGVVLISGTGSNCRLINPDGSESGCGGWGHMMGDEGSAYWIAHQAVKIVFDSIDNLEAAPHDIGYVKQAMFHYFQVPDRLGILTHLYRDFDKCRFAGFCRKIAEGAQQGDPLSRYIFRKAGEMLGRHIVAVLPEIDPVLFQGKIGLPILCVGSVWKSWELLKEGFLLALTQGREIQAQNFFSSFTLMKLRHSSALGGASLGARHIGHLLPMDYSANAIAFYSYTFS
U5 small nuclear ribonucleoprotein 200 kDa helicase (Homo sapiens), sequence (O75643 whole entry): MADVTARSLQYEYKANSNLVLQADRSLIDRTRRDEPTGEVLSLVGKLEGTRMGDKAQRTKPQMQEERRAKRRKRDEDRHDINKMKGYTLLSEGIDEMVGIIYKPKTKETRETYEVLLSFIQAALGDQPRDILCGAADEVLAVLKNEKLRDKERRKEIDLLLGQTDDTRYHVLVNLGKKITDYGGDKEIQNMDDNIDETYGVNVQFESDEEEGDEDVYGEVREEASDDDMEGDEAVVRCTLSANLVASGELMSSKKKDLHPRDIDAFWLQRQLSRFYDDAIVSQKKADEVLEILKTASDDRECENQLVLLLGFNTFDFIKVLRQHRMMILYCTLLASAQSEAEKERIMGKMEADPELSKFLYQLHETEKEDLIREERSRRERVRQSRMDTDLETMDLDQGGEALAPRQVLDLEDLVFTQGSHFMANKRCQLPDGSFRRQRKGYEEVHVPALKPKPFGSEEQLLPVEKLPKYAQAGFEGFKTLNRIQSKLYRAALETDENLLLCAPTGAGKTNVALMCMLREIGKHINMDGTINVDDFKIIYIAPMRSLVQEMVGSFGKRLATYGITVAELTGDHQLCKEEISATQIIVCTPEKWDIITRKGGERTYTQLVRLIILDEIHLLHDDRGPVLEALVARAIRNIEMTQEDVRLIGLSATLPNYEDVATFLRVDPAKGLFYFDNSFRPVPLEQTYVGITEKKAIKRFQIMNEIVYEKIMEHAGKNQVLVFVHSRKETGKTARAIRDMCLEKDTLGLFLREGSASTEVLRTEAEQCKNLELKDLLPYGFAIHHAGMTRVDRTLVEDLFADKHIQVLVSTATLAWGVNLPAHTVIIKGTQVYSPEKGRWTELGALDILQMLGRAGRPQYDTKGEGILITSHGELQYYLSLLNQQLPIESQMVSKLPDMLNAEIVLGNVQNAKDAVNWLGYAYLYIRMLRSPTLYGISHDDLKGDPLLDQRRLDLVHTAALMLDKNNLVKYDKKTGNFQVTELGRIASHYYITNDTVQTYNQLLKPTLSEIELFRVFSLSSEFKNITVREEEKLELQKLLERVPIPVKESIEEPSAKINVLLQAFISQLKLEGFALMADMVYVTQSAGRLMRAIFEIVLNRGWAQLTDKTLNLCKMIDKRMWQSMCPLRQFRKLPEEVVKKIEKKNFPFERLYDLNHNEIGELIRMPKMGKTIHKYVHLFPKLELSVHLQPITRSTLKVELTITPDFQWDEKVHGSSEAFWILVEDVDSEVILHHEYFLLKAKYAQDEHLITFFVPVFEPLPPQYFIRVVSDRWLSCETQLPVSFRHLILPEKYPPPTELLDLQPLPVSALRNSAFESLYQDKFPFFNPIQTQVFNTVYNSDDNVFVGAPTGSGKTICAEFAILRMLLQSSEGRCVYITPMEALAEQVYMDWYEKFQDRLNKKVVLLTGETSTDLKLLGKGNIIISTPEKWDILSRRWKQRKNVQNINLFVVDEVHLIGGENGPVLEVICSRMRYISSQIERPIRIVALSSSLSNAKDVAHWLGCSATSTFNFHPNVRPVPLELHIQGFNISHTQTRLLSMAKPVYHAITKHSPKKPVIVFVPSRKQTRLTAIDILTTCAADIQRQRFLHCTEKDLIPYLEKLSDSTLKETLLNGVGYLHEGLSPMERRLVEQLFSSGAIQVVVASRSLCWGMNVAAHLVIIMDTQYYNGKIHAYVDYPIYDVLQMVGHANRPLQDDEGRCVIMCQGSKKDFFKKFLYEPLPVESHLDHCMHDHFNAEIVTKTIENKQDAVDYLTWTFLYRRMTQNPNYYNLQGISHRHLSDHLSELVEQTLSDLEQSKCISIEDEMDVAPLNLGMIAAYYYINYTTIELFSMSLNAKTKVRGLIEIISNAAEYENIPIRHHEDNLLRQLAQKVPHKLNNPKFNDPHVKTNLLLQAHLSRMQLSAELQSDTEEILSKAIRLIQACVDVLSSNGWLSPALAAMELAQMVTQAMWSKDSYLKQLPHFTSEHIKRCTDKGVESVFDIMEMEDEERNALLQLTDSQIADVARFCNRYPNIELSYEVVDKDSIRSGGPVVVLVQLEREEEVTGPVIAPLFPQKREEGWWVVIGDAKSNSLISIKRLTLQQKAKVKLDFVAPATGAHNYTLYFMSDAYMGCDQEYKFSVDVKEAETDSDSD
COP9 signalosome complex subunit 8 (Homo sapiens), sequence (Q99627 whole entry, one chain of several): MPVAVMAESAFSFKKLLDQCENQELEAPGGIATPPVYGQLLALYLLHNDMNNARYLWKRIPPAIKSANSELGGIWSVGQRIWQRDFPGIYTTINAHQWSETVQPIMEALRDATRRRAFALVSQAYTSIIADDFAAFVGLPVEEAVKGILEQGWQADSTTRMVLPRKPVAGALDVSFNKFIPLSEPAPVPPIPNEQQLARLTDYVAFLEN
Calponin-2 (Homo sapiens), sequence (Q99439 whole entry): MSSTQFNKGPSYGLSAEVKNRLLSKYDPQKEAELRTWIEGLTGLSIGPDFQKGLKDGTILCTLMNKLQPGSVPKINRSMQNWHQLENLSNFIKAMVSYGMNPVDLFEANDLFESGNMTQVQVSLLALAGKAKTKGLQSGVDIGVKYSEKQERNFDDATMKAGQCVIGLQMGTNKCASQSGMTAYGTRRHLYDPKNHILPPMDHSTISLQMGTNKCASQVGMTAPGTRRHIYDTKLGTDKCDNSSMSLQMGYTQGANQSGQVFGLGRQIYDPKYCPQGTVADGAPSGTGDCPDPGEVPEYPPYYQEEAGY
Alpha-2-HS-glycoprotein (Homo sapiens), sequence (P02765 whole entry): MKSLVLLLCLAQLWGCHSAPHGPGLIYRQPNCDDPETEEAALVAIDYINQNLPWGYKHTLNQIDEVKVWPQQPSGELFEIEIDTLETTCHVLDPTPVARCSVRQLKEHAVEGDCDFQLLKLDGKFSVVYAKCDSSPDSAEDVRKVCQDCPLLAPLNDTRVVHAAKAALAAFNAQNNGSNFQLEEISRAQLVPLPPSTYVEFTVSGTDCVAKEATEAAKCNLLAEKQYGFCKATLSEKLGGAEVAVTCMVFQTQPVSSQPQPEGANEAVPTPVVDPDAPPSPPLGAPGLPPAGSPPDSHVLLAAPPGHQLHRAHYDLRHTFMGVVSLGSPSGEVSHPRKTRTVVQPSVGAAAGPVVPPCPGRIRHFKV
Poly(rC)-binding protein 2 (Homo sapiens), sequence (Q15366 whole entry): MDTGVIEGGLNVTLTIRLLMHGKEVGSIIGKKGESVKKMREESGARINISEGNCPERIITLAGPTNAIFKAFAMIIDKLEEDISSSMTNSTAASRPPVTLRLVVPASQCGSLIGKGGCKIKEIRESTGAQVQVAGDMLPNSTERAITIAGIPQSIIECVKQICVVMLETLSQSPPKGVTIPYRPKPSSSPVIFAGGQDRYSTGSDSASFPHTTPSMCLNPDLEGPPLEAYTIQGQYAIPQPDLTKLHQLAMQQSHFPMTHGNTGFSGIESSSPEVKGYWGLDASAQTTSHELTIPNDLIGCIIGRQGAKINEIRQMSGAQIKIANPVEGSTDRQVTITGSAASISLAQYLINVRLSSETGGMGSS

Compound: COc1cc(O)c2c(c1)/C=C/C[C@H](O)[C@H](O)C(=O)/C=C\C[C@H](C)OC2=O
Activity [1]: 2.2%

Activity [2]: Active
Activity [3]: Active
Activity [4]: Active
Activity [5]: Active
Activity [6]: Active
Activity [7]: Active
Activity [8]: Active
Activity [9]: Active
Activity [10]: Active
Activity [11]: Active
Activity [12]: Active
Activity [13]: Active
Activity [14]: Active
Activity [15]: Active
Activity [16]: Active
Activity [17]: Active
Activity [18]: Active
Activity [19]: Active
Activity [20]: Active
Activity [21]: Active
Activity [22]: Active
Compound: C=CC(=O)Nc1ccccc1Nc1nc(Nc2ccc(N3CCN(CCOCCOCCOCCNC(=O)CCCC[C@@H]4SC[C@@H]5NC(=O)N[C@@H]54)CC3)cc2)ncc1Cl

Compound: C=CC(=O)Nc1ccccc1Nc1nc(Nc2ccc(N3CCN(C)CC3)cc2)ncc1Cl
inhibition [23]: -8.5%
